The target of data set [1] is T1, 5-hydroxytryptamine receptor 1A (Homo sapiens) (UniProt P08908).
T1 sequence (whole entry): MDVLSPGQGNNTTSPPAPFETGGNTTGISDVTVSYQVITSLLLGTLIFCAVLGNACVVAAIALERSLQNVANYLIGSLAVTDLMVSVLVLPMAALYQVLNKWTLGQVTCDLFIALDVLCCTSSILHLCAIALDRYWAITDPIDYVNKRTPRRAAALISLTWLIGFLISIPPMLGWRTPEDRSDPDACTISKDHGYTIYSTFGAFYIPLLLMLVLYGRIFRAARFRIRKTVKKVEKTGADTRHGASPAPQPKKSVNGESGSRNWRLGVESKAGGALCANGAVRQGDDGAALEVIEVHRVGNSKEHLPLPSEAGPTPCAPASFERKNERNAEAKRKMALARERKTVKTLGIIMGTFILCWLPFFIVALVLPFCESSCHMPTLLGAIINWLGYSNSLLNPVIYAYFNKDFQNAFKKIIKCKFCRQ
Kind of data set: Agonist activity at human 5HT1A receptor expressed in C6 cells assessed as stimulation of [35S]GTP-gamma-S binding relative to 5-hydroxytryptamine. Format: functional, cell-based. The method, boiled down: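 Membranes from C6-glial cells expressing h5-HT1A, diluted 20-fold in 20 mM HEPES with 30 µM GDP, 100 mM NaCl, 3 mM MgCl2, 0.2 mM ascorbic acid (16-38 µg protein). Compound preincubated 30 min at 25 °C, then 500 pM [35S]GTPγS added. Six concentrations tested. Nonspecific binding with 10 µM GTPγS.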
In general terms: GTPγS resists hydrolysis and so accumulates on activated G proteins.

The subject of data set [2] is Rattus norvegicus. As to the kind of experiment: Induction of forepaw treading in orally dosed rat after 60 mins. Format: functional. To be noted: po, 1 h. The method, boiled down:
(§1)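 Compounds given po in H2O (10 mL/kg) to rats, five per dose, doses as free base. Forepaw treading sampled in 10 s per rat repeated 10 times over 10 min at 55-65 min. Present if uninterrupted for ≥3 s, responder if score ≥1. Flat body posture scored if present the whole period. […] Ratio is FBP ED50/FPT ED50.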

For data set [3], the system named is Rattus norvegicus. As to the kind of experiment: Induction of flat body posture in orally dosed rat as after 60 mins. Format: functional. The note with it: po, 1 h. The method, boiled down: as §1
Data set [4] has as its system Rattus norvegicus. As to the kind of experiment: Antidepressant like activity in orally dosed rat after 60 mins by forced swimming test. Format: functional. The note with it: po, 1 h. The method, boiled down:
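Porsolt-type test in rats: 15 min swim in a cylinder with 17 cm water at 25 °C, then 5 min retest 24 h later. Immobility scored blind. Vehicle po after session 1. Compound or vehicle po (10 mL/kg) 1 h before retest, n = 5-12 per dose, doses 0.01-40 mg/kg. Responders had immobility <138 s. […] MSD by Kruskal-Wallis then Dunn's test.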

Data set [5] addresses T2, 5-hydroxytryptamine receptor 1A (Rattus norvegicus, UniProt P19327).
T2 sequence (P19327 whole entry): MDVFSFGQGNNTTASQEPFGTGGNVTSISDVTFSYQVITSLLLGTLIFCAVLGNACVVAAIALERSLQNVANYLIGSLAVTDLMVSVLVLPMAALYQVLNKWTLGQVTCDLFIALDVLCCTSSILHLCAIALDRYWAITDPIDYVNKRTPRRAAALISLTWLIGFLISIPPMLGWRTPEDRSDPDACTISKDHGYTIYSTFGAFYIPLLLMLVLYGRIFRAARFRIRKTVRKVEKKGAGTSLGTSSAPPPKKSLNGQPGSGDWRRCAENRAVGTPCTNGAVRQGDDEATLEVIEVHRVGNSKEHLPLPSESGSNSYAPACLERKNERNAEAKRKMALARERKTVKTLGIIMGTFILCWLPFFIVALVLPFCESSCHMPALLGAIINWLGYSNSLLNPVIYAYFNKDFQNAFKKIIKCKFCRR
Kind of data set: Binding affinity to 5HT1A receptor in rat cortex membrane. Format: cell membranes.

Data set [6] concerns the target T3, 5-hydroxytryptamine receptor 1A (Homo sapiens, UniProt P08908).
T3 sequence (P08908 whole entry): T1 sequence (whole entry)
Kind of data set: Agonist activity at human 5HT1A receptor expressed in C6 cells assessed as stimulation of [35S]GTPgammaS binding. Format: functional, cell-based.

Data set [7] is filed under the species Rattus norvegicus. As to the kind of experiment: Ratio of ED50 for flat body posture induction in rat to ED50 for forepaw treading induction in rat.
Data set [8] in a line: Bioavailability in rat. The class given is ADME, organism-based. The note with it: in vivo.
A short description of data set [9]: Bioavailability in dog. To be noted: in vivo. The class given is ADME, organism-based, Canis lupus familiaris.
A short description of data set [10]: Dissociation constant, pKa of the compound. Format: physicochemical.
Data set [11] is described as follows: Lipophilicity, log D of the compound. Format: physicochemical. To be noted: octanol/water.
Data set [12] is described as follows: Bioavailability in orally dosed rat. Format: ADME, organism-based. The note with it: in vivo, po.

Consider `CCCN(CCC)C1CCc2cccc(O)c2C1` (stereo unspecified) [8-OH-DPAT], for which, in data set [1], the Emax turned out to be 35.9%. In addition, the ED50 in the data set with Rattus norvegicus [2] is 40 mg/kg; in the data set with Rattus norvegicus [3], more than 40 mg/kg; in the data set with Rattus norvegicus [4], 0.75 mg/kg.

In data set [5], `CCc1cnc(CNCC2(F)CCN(C(=O)c3ccc(F)c(Cl)c3)CC2)nc1` had a Ki of 56.2 nM.

`O=C(c1ccc(F)c(Cl)c1)N1CCC(F)(CNCc2ncc(CO)cn2)CC1` gave a Ki in data set [5] of 117 nM.

Regarding `O=C(c1ccc(F)c(Cl)c1)N1CCC(F)(CNCc2ccc(CO)cn2)CC1`, the affinity in data set [5] corresponds to a Ki of 7.41 nM. The concentration giving a half-maximal response (EC50) in data set [6] is 2040 nM. For the same compound, the Emax in [1] is 80%.

`COC(=O)c1cnc(CNCC2(F)CCN(C(=O)c3ccc(F)c(Cl)c3)CC2)nc1`: the Ki in data set [5] was 219 nM.

In data set [5], `O=C(c1ccc(F)c(Cl)c1)N1CCC(F)(CNCc2ncc(C(F)F)cn2)CC1` had a Ki of 25.1 nM. Moreover, in [6], the EC50 is 3630 nM. In addition, the Emax in [1] worked out at 82.5%.

In [5], `CNc1ccnc(CNCC2(F)CCN(C(=O)c3ccc(F)c(Cl)c3)CC2)n1` had a Ki of 4.79 nM. For the same compound, the EC50 in data set [6] is 309 nM. In addition, the Emax in data set [1] turned out to be 58.8%.

For the compound `CN(C)c1ccnc(CNCC2(F)CCN(C(=O)c3ccc(F)c(Cl)c3)CC2)n1`, the affinity in data set [5] corresponds to a Ki of 2.29 nM. Also, the EC50 in [6] is 89.1 nM. In addition, in [1], the Emax was found to be 63.4%.

In the case of `O=C(c1ccc(F)c(Cl)c1)N1CCC(F)(CNCc2ncccn2)CC1`, the affinity in data set [5] corresponds to a Ki of 95.5 nM.

`O=C(c1ccc(F)c(Cl)c1)N1CCC(F)(CNCc2nccc(-c3ccco3)n2)CC1` showed a Ki in [5] of 0.427 nM. The EC50 in data set [6] was 10 nM. The Emax in data set [1] was determined as 79%. Moreover, the ED50 in the data set on Rattus norvegicus [4] was more than 2.5 mg/kg.

In [5], `O=c1[nH]c2ccccc2n1CCN1CCN(c2cccc(C(F)(F)F)c2)CC1` [FLIBANSERIN] had a Ki of 11.7 nM. In data set [6], the EC50 is 631 nM. The Emax in [1] was 72%. For the same compound, the ED50 in the data set with Rattus norvegicus [2] is more than 40 mg/kg; in the data set on Rattus norvegicus [3], 20 mg/kg; in the data set with Rattus norvegicus [4], more than 320 mg/kg.

In data set [5], `Cc1cnc(CNCC2(F)CCN(C(=O)c3ccc(F)c(Cl)c3)CC2)cn1` had a Ki of 66.1 nM.

On to `CNc1nc(CNCC2(F)CCN(C(=O)c3ccc(F)c(Cl)c3)CC2)ncc1C`, for which the Ki in data set [5] is 1.74 nM. The EC50 in data set [6] was 85.1 nM. Moreover, the Emax in data set [1] is 64.1%.

Consider `O=C(c1ccc(F)c(Cl)c1)N1CCC(F)(CNCc2ccc(C(F)F)cn2)CC1`, for which the Ki in data set [5] was 3.8 nM. The EC50 in data set [6] is 240 nM. Also, in data set [1], the Emax is 96.4%. Moreover, the ED50 with Rattus norvegicus [2] was determined as 2.5 mg/kg; with Rattus norvegicus [3], 4.2 mg/kg. Further, the Ratio in the data set filed under Rattus norvegicus [7] was 1.7.

For the compound `Cc1ccc(CNCC2(F)CCN(C(=O)c3ccc(F)c(Cl)c3)CC2)nn1`, the Ki in data set [5] was 5.62 nM. Also, the EC50 in data set [6] is 7940 nM. For the same compound, the Emax in [1] was determined as 89.7%.

For the compound `O=C(c1ccc(F)c(Cl)c1)N1CCC(F)(CNCc2ccc(Cl)cn2)CC1`, the Ki in [5] is 0.692 nM. The EC50 in data set [6] is 69.2 nM. Also, the Emax in [1] stood at 80.4%. The ED50 was 3.8 mg/kg in the data set on Rattus norvegicus [2] and 4.9 mg/kg in the data set on Rattus norvegicus [3]. For the same compound, the Ratio in the data set listed under Rattus norvegicus [7] is 1.3.

On to `O=C(O)c1ccc(CNCC2(F)CCN(C(=O)c3ccc(F)c(Cl)c3)CC2)nc1`, for which the Ki in [5] was more than 10000 nM.

Regarding `COc1ccnc(CNCC2(F)CCN(C(=O)c3ccc(F)c(Cl)c3)CC2)n1`, affinity in data set [5] was put at a Ki of 6.46 nM. In [6], the EC50 is 447 nM. The Emax in data set [1] was found to be 75.5%.

Take `CNc1nc(CNCC2(F)CCN(C(=O)c3ccc(F)c(Cl)c3)CC2)ncc1Cl`: the affinity in [5] corresponds to a Ki of 0.741 nM. In [6], the EC50 was 42.7 nM. Besides, the Emax in [1] came out at 71.8%. In the data set on Rattus norvegicus [4], the ED50 was determined as 0.32 mg/kg.

In data set [5], `CC(=O)Nc1cccc(N2CCN(CCCCNS(=O)(=O)CC3CCCCC3)CC2)c1` [NALUZOTAN] had a Ki of 30.2 nM. For the same compound, in data set [6], the EC50 is 93.3 nM. Moreover, the Emax in data set [1] came out at 6.6%. For the same compound, the ED50 in the data set on Rattus norvegicus [2], in the data set with Rattus norvegicus [3] and with Rattus norvegicus [4] was more than 40 mg/kg throughout.

Turning to `O=C(c1ccc(F)c(Cl)c1)N1CCC(F)(CNCc2ncc(Cl)cn2)CC1`, in data set [5], the Ki was 3.39 nM. The EC50 in data set [6] was 155 nM. Further, the Emax in data set [1] came out at 76%. For the same compound, in the data set on Rattus norvegicus [4], it took a dose of 0.03 mg/kg to reach the 50% effect level (ED50).

Take `Cc1ccc(CNCC2(F)CCN(C(=O)c3ccc(F)c(Cl)c3)CC2)nc1` [BEFIRADOL]: the ED50 in the data set with Rattus norvegicus [2] stood at 0.38 mg/kg; in the data set with Rattus norvegicus [3], 1.4 mg/kg; in the data set on Rattus norvegicus [4], 0.06 mg/kg. For the same compound, the bioavailability in data set [8] and in data set [9] was more than 70% throughout. The compound further had a pKa in data set [10] of 6.4. Further, in data set [11], the logD was found to be 2.6.

With `O=C(c1ccc(F)c(Cl)c1)N1CCC(F)(CNCc2ccc(CF)cn2)CC1`, in [5], the affinity corresponds to a Ki of 1.2 nM. The EC50 in [6] is 229 nM. Besides, in data set [1], the Emax amounted to 61%. Besides, the ED50 with Rattus norvegicus [2] was 6.1 mg/kg; with Rattus norvegicus [3], 16 mg/kg; in the data set with Rattus norvegicus [4], 0.17 mg/kg. Moreover, the Ratio in the data set listed under Rattus norvegicus [7] was 2.6.

With `Cc1cnc(CNCC2(F)CCN(C(=O)c3ccc(F)c(Cl)c3)CC2)nc1`, the Ki in data set [5] was 2.24 nM. For the same compound, in data set [6], the EC50 is 389 nM. In data set [1], the Emax came to 70.3%. The ED50 with Rattus norvegicus [2] turned out to be 1.5 mg/kg; in the data set with Rattus norvegicus [3], 8.3 mg/kg; in the data set with Rattus norvegicus [4], 0.05 mg/kg. This compound showed a pKa in [10] of 6.7. The logD in [11] turned out to be 1.5. In addition, the bioavailability in data set [12] is more than 80%. Besides, in the data set filed under Rattus norvegicus [7], the Ratio is 5.5.

As usually defined, the Emax is the size of the effect at its maximum, as opposed to the concentration needed. Usually ED50 stands for the dose at which the effect has come halfway, by size or by number of responders. Read a low ED50 as an effect at a small dose. As usually defined, the Ki is the dissociation constant of the complex between target and ligand, obtained from inhibition or displacement. As a reminder, the EC50 is the concentration that produces a half-maximal response. The bioavailability is dose-corrected exposure relative to a reference, in per cent. Higher therefore signals much systemic uptake. One may read the pKa as the pH at which an ionisable group is half protonated. For orientation: logD means lipophilicity at a set pH, counting ionised and neutral species.
